Laboratory results published in the RNAGym collection of RNA variant scans (doi:10.1126/science.aae0568).
This sample holds only a part of the variants without activity.

B1: tRNA (parent)
chain: GUUCCGUUGGCGUAAUGGUAACGCGUCUCCCUCCUAAGGAGAAGACUGCGGGUUCGAGUCCCGUACGGAACG

Variants of: B1
Assay: yeast fitness relative to wild type (ratio to wild type); higher = fitter; tRNA-Arg(CCU), competitive growth, 37 C, YPD
Procedure, shortened: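 A pool of Saccharomyces cerevisiae strains, each with a tRNA-Arg(CCU) gene variant at the native genomic locus, was competed in YPD at 37°C for 24 hours across six parallel replicates. The variants had been chemically synthesised at a 3% per-site mutation rate over 69 sites, and gene amplicons before and after competition were read by 100-nucleotide paired-end sequencing. Darwinian fitness relative to wild type rested on changes in genotype frequencies. Genotypes required ≥ 100 starting reads, and estimates < 0.5 were set to 0.5.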

**Q.** Which yeast fitness does the source give for GUUCCAUUGGCGUAAUGGUAACGCGUCUCCCUCCUAAGGAGACGACUGCGGGUUCGAGUCCCGUACGGAACG [G6A A43C] here?
**A.** 0.779

**Q.** For GUUCCAUUGGCGUAAUGGUAACGCGUCUCCCUCCUAAGGAGAUGACUGCGGGUUCGAGUCCCGUACGGAACG [G6A A43U], which yeast fitness is on record?
**A.** 0.747

**Q.** With GUUCCAUUGGCGUAAUGGUAACGCGUCUCCCUCCUAAGGUGACGACUGCGGGUUCGAGUCCCGUACGGAACG [G6A A40U A43C] as the variant, how does the yeast fitness read?
**A.** 0.766

**Q.** With GUUCCAUUGGCGUAAUGGUAACGCGUCUCCCUCCUAAGGAGAAGACUGCGGGUUCGAGUCCCGUUCGGAACG [G6A A65U] as the variant, how does the yeast fitness read?
**A.** 0.925

**Q.** Which yeast fitness does the source give for GUUCCAUUGGCGUAAUGGUAACGCGUCUCCCUCCUAAGGAGAAGACUGCGGGUUCGAGUCCCGUGCGGAACG [G6A A65G] here?
**A.** 0.88

**Q.** With GUUCCAUUGGCGUAAUGGUAACGCGUCUCCCUCCUACGGAGAAGACUGCGGGUUCGAGUCCCGUCCGGACCG [G6A A37C A65C A70C] as the variant, how does the yeast fitness read?
**A.** ≤ 0.5

**Q.** Which yeast fitness does the source give for GUUCCAUUGGCGUAAUGGUAACGCGUCUCCCUCCUAAGGAGAGGACUGCGGGUUCGAGUCCCGUACGGUACG [G6A A43G A69U] here?
**A.** 0.716

**Q.** For GUUCCAUUGGCGUAAUGGUAGCGCGUCUCCCUCCCAAGGAGAAGACUGCGGGUUCGAGUCCCGUACGGACCG [G6A A21G U35C A70C], which yeast fitness is on record?
**A.** ≤ 0.5

**Q.** With GUUCCAUUGGAGUAAUGGUAACGCGUCUCCCUCCUCAGGAGAAGACUGCGGGUUCGAGUCGAGUACGGCACG [G6A C11A A36C C61G C62A A69C] as the variant, how does the yeast fitness read?
**A.** ≤ 0.5

**Q.** With GUUCCAUUGGCGUAAUGGUAACGCGUCUCCCUCCUAAGGAGAAGGCUGCGGGUUCGAGUCCCGUUCGGAACG [G6A A45G A65U] as the variant, how does the yeast fitness read?
**A.** 0.771

**Q.** Which yeast fitness does the source give for GUUCCAUUGGCGUAAUGGUAACGCGUCUCCCUCCUAAGGAGAAGCCUGCGGGUUCGAGUCCCGUACGGAUCG [G6A A45C A70U] here?
**A.** ≤ 0.5

**Q.** For GUUCCAUUGGAGUAAUGGUAACGCGUGUCCCUCCAAAGGAGAUGACUGCGGGUCCGAGUCCCGUGCGGAACG [G6A C11A C27G U35A A43U U54C A65G], which yeast fitness is on record?
**A.** ≤ 0.5

**Q.** With GUUCCAUUGGCGUAAUGGUAACGCGUCUCCCUCCUAAGGAGAAGACUGCGGGUUCGAGUCCCGUACGGAUCG [G6A A70U] as the variant, how does the yeast fitness read?
**A.** 0.958

**Q.** Which yeast fitness does the source give for GUUCCAUUGGCGUAAUGGUAACGCGUCUCCCUCCUAAGGAGAAGACUGCGGGUUCGAGUCCCGUACGGAGCG [G6A A70G] here?
**A.** 0.928

**Q.** Which yeast fitness does the source give for GUUCCAUUGGCGUAAUGGUAACGCGUCUCCCUCCUAAGGAGAAGACUGCGGGUUCGAGUCCCGUACGGACCG [G6A A70C] here?
**A.** 0.863

**Q.** With GUUCCAUUGGCGUAAUGGUAACGCGUCUCCCUCCUAAGGAGAAGUCUGUGGGUUCGAGUCCCGUACGGAACG [G6A A45U C49U] as the variant, how does the yeast fitness read?
**A.** 0.564

**Q.** For GUUCCAUUGGAGUCAUGGCAACGCGUCUCCCACCCAAGGAGCAGACUGCGGGUUCGAGUCCCGUACGGAACG [G6A C11A A14C U19C U32A U35C A42C], which yeast fitness is on record?
**A.** ≤ 0.5

**Q.** Which yeast fitness does the source give for GUUCCAUUGGCGUAAUGGUAUCGCGUCUCCCUCCUAAGGAGAAGACUGCGGGUUCGAGUCCCGUACGGAACG [G6A A21U] here?
**A.** 0.659

**Q.** For GUUCCAUUGGAGUAAUGGUAACGCGUCUCCCUCCUAAGGAGAAGUCUGCGGGUUCGAGGCCCGUACGGAACG [G6A C11A A45U U59G], which yeast fitness is on record?
**A.** ≤ 0.5

**Q.** Which yeast fitness does the source give for GUUCCAUUGGCGUAAUGGUAACGCGUCUCCCUCCUAAGGAGAAGACUGCGGGUUCGCAUCCCGUACGGAACG [G6A A57C G58A] here?
**A.** ≤ 0.5

**Q.** For GUUCCAUUGGCGUAAUGGUAUCGCGUCUCCCUUCUAAGGAGAAGACUGCGGGUUCGAGUCCCGUACGGAACG [G6A A21U C33U], which yeast fitness is on record?
**A.** 0.525

**Q.** With GUUCCAUUGGCGUAAUGGUAACGCGUCUCCCUCCUAUGGAGAAGACUGCGGGUUCAAGUCCCGUCCGGAACG [G6A A37U G56A A65C] as the variant, how does the yeast fitness read?
**A.** 0.56

**Q.** Which yeast fitness does the source give for GUUCCAUUGGCGUAAUGGUAACGCGUCUCCCUCCUUAGGAGAAGACUGCGGGUUCAAGUCCCGUAUGGAACG [G6A A36U G56A C66U] here?
**A.** ≤ 0.5

**Q.** For GUUCCAUUGGCGUAAUGGUAACGCGUCUCCCUCCUAAGGGGGAGACUGCGGGUUCGAGUCCCGUACGGAACG [G6A A40G A42G], which yeast fitness is on record?
**A.** 0.554

**Q.** With GUUCCAUUGGCGUAAUGGUAACGCGUCUCCCUCCUAAGGAGAAGUCUGCGGGUUCGAGUCCCGUACGGAACG [G6A A45U] as the variant, how does the yeast fitness read?
**A.** 0.942

**Q.** For GUUCCAUUGGCGUAAUGGUAACGCGUCUCCCUCCUUAGGGGAAUACUGCGGGUCCGAGUCCCGUACGGAACG [G6A A36U A40G G44U U54C], which yeast fitness is on record?
**A.** ≤ 0.5

**Q.** Which yeast fitness does the source give for GUUCCAUUGGCGUAAUGGUAACGCGUCUCCCUCCUAAGGGAGAGACUGCGGGUUCGAGUCCCGUACGGAACG [G6A A40G G41A A42G] here?
**A.** ≤ 0.5

**Q.** For GUUCCAUUGGCGUAAUGGUAUCGCGUCUCCCUUCUAAGGAGAAGACUGCGGGUUCGUGCCCCGUACGGAACG [G6A A21U C33U A57U U59C], which yeast fitness is on record?
**A.** ≤ 0.5

**Q.** With GUUCCAUUGGCGUAAUGGUAGCGCGUCUCCCUCCUAAGGAGAAGACUGCGGGUUUAAGUCCCGUACGGAACG [G6A A21G C55U G56A] as the variant, how does the yeast fitness read?
**A.** ≤ 0.5

**Q.** For GUUCCAUUGGCGUAAUGGUAACGCGUCUCCCUCCUAAGGAGGAGACUGCCGGUUCGAGUCCCGUACGGAACG [G6A A42G G50C], which yeast fitness is on record?
**A.** 0.62

**Q.** With GUUCCAUUGGCGUAAUGGUAUCGCGUCUCCCUCCUAAGGAGAAGUCUCCGGGUUCGCGUCCCGUACUGAACG [G6A A21U A45U G48C A57C G67U] as the variant, how does the yeast fitness read?
**A.** ≤ 0.5

**Q.** For GUUCCAUUGGCGUAAUGGUAACGCGUCUCCCUCCUAAGGCGAAGACUGCGGGUUCGAGUCCCGUACGGAACG [G6A A40C], which yeast fitness is on record?
**A.** 0.967

**Q.** With GUUCCAUUGGCGUAAUGGUAACGCGUCUCCCUCCUGAGGAGAAGCCUGCGGGUUCGAGUCCCGUACGGAACG [G6A A36G A45C] as the variant, how does the yeast fitness read?
**A.** 0.751

**Q.** For GUUCCAUUGGCGUAAUGGUAACGCGUCUCCCUCCUAAGGAGAAGCGUGCGGGUUCGAGUCCCGUACGGAACG [G6A A45C C46G], which yeast fitness is on record?
**A.** 0.617

**Q.** With GUUCCAUUGGCGUAAUGGUAACGCGUCUCCCUCCUAAGGAGAAGACUGCGGGUUCGAGUCCCGUCCGGAUCG [G6A A65C A70U] as the variant, how does the yeast fitness read?
**A.** 0.712

**Q.** With GUUCCAUUGGCGUAAUGGUAACGCGUCUCCCUCCUAAGGAGAUGACUGCGGGCUCGCGUCCCGUUCGGAACG [G6A A43U U53C A57C A65U] as the variant, how does the yeast fitness read?
**A.** ≤ 0.5

**Q.** For GUUCCAUUGGCGUAAUGGUAACGCGUCUCCCUCCUAAGGAGAAGACUGCGGGUUCGUGUCCCGUCCGGACCG [G6A A57U A65C A70C], which yeast fitness is on record?
**A.** 0.534
